Test results reported in ChEMBL document CHEMBL3045046, “Synthesis, herbicidal activities, and 3D-QSAR of 2-cyanoacrylates containing aromatic methylamine moieties” (J Agric Food Chem, 2008).

Legend:
Type in all cases: functional
Spinacia oleracea = test: Inhibition of photosynthetic electron transport in Spinacia oleracea (spinach)isolated chloroplasts assessed as inhibition of Hill reaction
Outline: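 Chloroplasts from fresh spinach leaves, homogenised in ice-cold pH 7.8 buffer (0.4 M sucrose, 10 mM NaCl, 50 mM Tris-HCl), spun 3 min 120g then 5 min 1000g at 4 °C. Reaction buffer 350 mM NaCl, 10 mM Tris-HCl pH 7.8 with DCPIP; 2 min light (360 µmol m^-2 s^-1), DCPIP reduction at 620 nm. Compounds 0.01 mg/L–0.3 mg/mL in […]/water, ≥triplicate; IC50 by log-linear regression.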

Medicago sativa [1] = test: Herbicidal activity against Medicago sativa (alfalfa) assessed as inhibition of herb growth at 1.5 kg/ha during postemergence treatment protocol; conditions: post-emergence, read-out: GI
Medicago sativa [2] = test: Herbicidal activity against Medicago sativa (alfalfa) assessed as inhibition of herb growth at 1.5 kg/ha during preemergence treatment protocol; conditions: pre-emergence, read-out: GI
Amaranthus retroflexus [3] = test: Herbicidal activity against Amaranthus retroflexus assessed as inhibition of herb growth at 1.5 kg/ha during postemergence treatment protocol; conditions: post-emergence, read-out: GI
Brassica napus [4] = test: Herbicidal activity against Brassica napus (oilseed rape) assessed as inhibition of herb growth at 1.5 kg/ha during preemergence treatment protocol; conditions: pre-emergence, read-out: GI
Digitaria sanguinalis [5] = test: Herbicidal activity against hairy Digitaria sanguinalis (hairy crabgrass) assessed as inhibition of herb growth at 1.5 kg/ha during postemergence treatment protocol; conditions: post-emergence, read-out: GI
Amaranthus retroflexus [6] = test: Herbicidal activity against Amaranthus retroflexus assessed as inhibition of herb growth at 1.5 kg/ha during preemergence treatment protocol; conditions: pre-emergence, read-out: GI
Brassica napus [7] = test: Herbicidal activity against Brassica napus (oilseed rape) assessed as inhibition of herb growth at 1.5 kg/ha during postemergence treatment protocol; conditions: post-emergence, read-out: GI
Digitaria sanguinalis [8] = test: Herbicidal activity against hairy Digitaria sanguinalis (hairy crabgrass) assessed as inhibition of herb growth at 1.5 kg/ha during preemergence treatment protocol; conditions: pre-emergence, read-out: GI
[9] = Spinacia oleracea, read-out: pIC50 (converted)

SMILES | IC50 (Spinacia oleracea) | IC50 (Spinacia oleracea; [9]) | inhibition of growth at 1500 g/ha (Medicago sativa [1]) | inhibition of growth at 1500 g/ha (Medicago sativa [2]) | inhibition of growth at 1500 g/ha (Amaranthus retroflexus [3]) | inhibition of growth at 1500 g/ha (Brassica napus [4]) | inhibition of growth at 1500 g/ha (Digitaria sanguinalis [5]) | inhibition of growth at 1500 g/ha (Amaranthus retroflexus [6]) | inhibition of growth at 1500 g/ha (Brassica napus [7]) | inhibition of growth at 1500 g/ha (Digitaria sanguinalis [8])
CCOCCOC(=O)/C(C#N)=C(\NCc1ccc(Br)nc1)SC | 0.084 ppm | 83.2 nM | 59.9% | 12% | 100% | 23.9% | 60% | 91.9% | 100% | 0%
CCOCCOC(=O)/C(C#N)=C(/CC)NCc1ccc(Br)nc1 | 0.335 ppm | 339 nM | 77.8% | 28.8% | 100% | 71.9% | 95.2% | 21.6% | 100% | 18.8%
CCOCCOC(=O)/C(C#N)=C(\NCc1ccc(Br)nc1)C(C)C | 0.099 ppm | 100 nM | 32.1% | 0% | 97.8% | 68.7% | 42.4% | 48.6% | 100% | 16.8%
CCOCCOC(=O)/C(C#N)=C(\NCc1ccc(N(C)C)nc1)SC | 0.292 ppm | 295 nM | 51.6% | 0% | 80.9% | 37.4% | 45.6% | 13.5% | 100% | 28.7%
CCOCCOC(=O)/C(C#N)=C(\NCc1ccc(N(C)C)nc1)C(C)C | 0.086 ppm | 85.1 nM | 58.3% | 27.9% | 100% | 29.3% | 88% | 75.7% | 100% | 52.5%
CCOCCOC(=O)/C(C#N)=C(\NCc1ccc(OCC(F)(F)F)nc1)SC | 0.048 ppm | 47.9 nM | 54.2% | 0% | 100% | 10% | 100% | 0% | 100% | 0%
CCOCCOC(=O)/C(C#N)=C(\NCc1cnc(Cl)s1)C(C)C | 0.161 ppm | 162 nM | 37.1% | 15.7% | 100% | 70.3% | 45.6% | 67.6% | 100% | 28.7%
CCOCCOC(=O)/C(C#N)=C(\NCc1cnc(Br)s1)SC | 0.102 ppm | 102 nM | 26.8% | 8.2% | 88% | 28.7% | 36% | 29.7% | 100% | 8.9%
CCOCCOC(=O)/C(C#N)=C(\NCc1ccc(Cl)cc1)C(C)C | 0.043 ppm | 42.7 nM | 68.9% | 0% | 100% | 4.4% | 46.4% | 40.5% | 100% | 12.9%
CCOCCOC(=O)/C(C#N)=C(\NCc1ccc(Cl)cc1)SC | 0.026 ppm | 25.7 nM | 12.9% | 0% | 100% | 24.9% | 31.2% | 59.4% | 100% | 24.8%
CCOCCOC(=O)/C(C#N)=C(\NCc1ccc(Cl)nc1)SC | 0.167 ppm | 166 nM | 41.3% | 1.5% | 100% | 68.9% | 89.9% | 13.7% | 100% | 18.6%
